Measurements reported in the EternaBench riboswitch data.

System: MS2 coat protein
Assay: apparent Kd, MS2 coat protein; higher = weaker binding; RNA-MaP array; FMN 200 µM where present
Method in brief: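 Two titrations, one without ligand and one with constant ligand, were run with SNAP-549-labelled MS2 coat protein from 0.7 or 1.5 nM, doubling to 3 µM. The targets were designs transcribed by stalled E. coli RNA polymerase on Illumina sequencing-chip clusters, in 100 mM Tris-HCl pH 7.5, 80 mM KCl, 4 mM MgCl2, BSA, DTT, yeast tRNA and Tween-20. The apparent Kd is the median of filtered per-cluster binding-curve fits, with green signal normalised to red-channel RNA signal and control-cluster median Fmax.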

[1] = designed as: ON switch for flavin mononucleotide, no ligand
[2] = ligand present: flavin mononucleotide, designed as: ON switch for flavin mononucleotide
[3] = designed as: OFF switch for flavin mononucleotide, no ligand
[4] = ligand present: flavin mononucleotide, designed as: OFF switch for flavin mononucleotide

Sequence | apparent Kd [1] | apparent Kd [2] | apparent Kd [3] | apparent Kd [4]
GGUGCAUAUGAGAAGGCGAUCAUGAAACAUGAUCGAGGAUAUCAUGUAAACAUGAGGAUCACCCAUGUAUGGGUAAAGUGCAUC | 0.444 µM | 0.0271 µM |  | 
UCAUGAUGGAAGAAGGGAGUCGUGCAUAACAACUCAGGAUAUUUCACAUGAGGAUCACCCAUGUCGAAGUAACAAUGUUGAUUA |  |  | 0.0159 µM | 0.028 µM
GCCAUCACAUGAGGAUAUGCUCCCGUUUCGGGAGCAGAAGGCGUGUCAUUAGACAUGAGGAUCACCCAUGUAGUUAAGAUGGCA | 0.667 µM | 0.0228 µM |  | 
AAAAUCACAUGAGGAUCACCCAUGUACCGAGCUAGGGCUACAUAGGAUAUGACAAGUAUAGCUUGUCAGAAGGGUGAGUCUCGC | 0.166 µM | 0.258 µM |  | 
UAGAUGGGAGGAUAUACGUAGAUACAGAUUCAUGUAGUGCUACAUGAGGAUCACCCAUGUAGAAGGCCCGUCUU |  |  | 0.0394 µM | 0.33 µM
AAGAAUAGAAAGAUUAAUAUGAAUACAUGAGGAUCACCCAUGUAGGAUAUCGACGUCAAUGACGUCGAGAAGGACAUAAAUAAU |  |  | 0.0097 µM | 0.00909 µM
UCACGGAGCCUAGGAUAUACAUGAGGAUCACCCAUGUAUUAACGUUAGUGCUGGACUGAUUUGCUGUAGAAGGAGGUCACCGAA |  |  | 0.0209 µM | 0.0431 µM
GGAGCACACAUUAACAUGAGGAUCACCCAUGUCAAAAGACAUGAGGAUAUGGUUCCGAAAAGGAUCCAGAAGGCAUGGUGCUCC | 0.356 µM | 0.0155 µM |  | 
ACAUGAGGAUCACCCAUGUAAAAUUAAGAAGGUAGAUACUUGAGGAUCACCCAUGUACAUGGGACUAAGGAUAUUAUAAUAAUU | 0.0557 µM | 0.0491 µM |  | 
AAGAAACAUGAGGAUCACCCAUGUGAGGAUAUGAAAAAGAAAAGAAAAGAAAGAAGAAUCAGAAGGCACAAAGG |  |  | 0.0308 µM | 0.0451 µM
GUCAGCUCGUGAGGAUAUACAACACUUCUUCGGCAGUGUAUUAAGAUCACAUGAGGAUCACCCAUGUAGAAGGCACGAGCUGAU |  |  | 0.0141 µM | 0.231 µM
CAAAUUUGGUAAGGAUAUCCCACAUUAUUCUGACCCGUGCAAGCUACAUGAGGAUCACCCAUGUGGGAGAAGGUGCGUUAAAGA |  |  | 0.063 µM | 0.079 µM
UUGUUAUAUGUAGGAUAUGCGUAUUAUUAUUAGGCAGAAGGACAUGAGGAUCACCCAUGUAUGUUGUUGUUAUAUAUUAUAUAU |  |  | 0.0284 µM | 0.0296 µM
UUUAUGGGACAGAAGGGCAUUUACAUGAGGAUCACCCAUGUUCAUCAUUGCAGGAUAUGUAUUACAUGAGGAUCACCUAUGUAC | 0.0749 µM | 0.0244 µM |  | 
GUCGUGUUAGGAUAUGGCAACGGCUAGGAAACUAGUUGUUGUUAGAAGGAACAUGAGGAUCACCCAUGUAUGAC |  |  | 0.0343 µM | 0.0843 µM
GUGCUUAACUAGAAGGCCGUAUGCAAAGCAUACGGAGGAUAUGGGUUCCGGAAACGGACAUGAGGAUCACCCAUGUGGCACAAA | 0.111 µM | 0.0127 µM |  | 
UGUCGGAGCAGAGGAUAUUACAUGAGGAUCACCCAUGUAUGAACCAAUAGCUGGAAACAGCAAUGUAAGAAGGCUACUCCGACA |  |  | 0.00541 µM | 0.0314 µM
GGAUAGGACAGAGGAUAUACGGCUAGGAGAUACUAGCUACUAUUCCUCACAUGAGGAUCACCCAUGUAGAAGGCUGUCCUAUCG |  |  | 0.0176 µM | 0.14 µM
GAUGAGGUAGGAUAUACGAUAAUAUAGGGUAGAUAUAUAACACAUGAGGAUCACCCAUGUAGAAGGACCAGUAC |  |  | 0.0386 µM | 0.0612 µM
ACAGUUCUGCAAGGAUAUCGUCCUAGUUUGUUUCGAGAAGGUGCUUUAGUUUAUUCCUUUUGUUUACAUGAGGAUCACCCAUGU |  |  | 0.0236 µM | 0.0169 µM
GUGUACAUAUCAGGAUAUCUAUUUCCUACAUGAGGAUCACCCAUGUAGAUGAUCACCCAUGUAAAGGAGAAGGGAUAUGUAUAC | 0.384 µM | 0.222 µM |  | 
AGAAACUACGAGAAGGACAUGAGGAUCACCCAUGUAACCACUAUGUGGAAUGUAGGAUAUCGUAGUUUCAGGAUCGUGAGAUCA |  |  | 0.00617 µM | 0.00984 µM
GUACAUGAGCAGAAGGGCAAUUAAUUAAAUUUUUAUGUUUAUCAGAUAUGCAGGAUAUGUUAAACAUGAGGAUCACCCAUGUAC | 0.129 µM | 0.0658 µM |  | 
UUAGCAUACCGAGGAUAUUCAUAUAAUAAAUAAACAUGAGGAUCACCCAUGUGGCGAAAGCCUAGGGAGAAGGCGGAAUGCUAC | 0.206 µM | 0.0265 µM |  | 
AUAAUGUAAGGAUAUCAGUCGACUAGCUGCGGCUAGUCGACUGAGAAGGUACAUGAGGAUCACCCAUGUGUUCC |  |  | 0.133 µM | 0.868 µM
CGUAUGUCAGGAUAUGCGUAUGCCGCUCAGGGCGAGCGGCAGCAGAAGGGACAUGAGGAUCACCCAUGUUCGGG |  |  | 0.0714 µM | 0.0493 µM
GGUGCGUUUGUGAGGAUAUGCUGGUCCUUGGUUCUGCAGAAGGCACAUGAGGAUCACCCAUGUGGUGUCGUACC |  |  | 0.077 µM | 0.162 µM
GGCGGGCGAAACAUGAGGAUCACCCAUGUGUUAUAAUUAAUAUAGGAUAUGUUUAUACUUUUUGGGCAGAAGGAUGCGCCUGCC | 0.0978 µM | 0.0675 µM |  | 

Sequence | apparent Kd [1] | apparent Kd [2] | apparent Kd [3] | apparent Kd [4]
CCACGGUAUGUAGGAUAUGCAUAGCAUUGCUAUGCAGAAGGACAUGAGGAUCACCCAUGUAUGUAUUCCAUACUAAUCCCGUGC |  |  | 0.00642 µM | 0.00637 µM
GAAAGAAAUCCAACAUGAGGAUCACCCAUGUUAGGCCAGUGGCAGGAUAUGGUGGGACUGAUGCACCAGAAGGGUCAGGUGGGC | 0.0179 µM | 0.01 µM |  | 
GCGAUGUCAGGAUAUGUGUAAAGAAUAAAACAAAUAACAACACAGAAGGGACAUGAGGAUCACCCAUGUUACGC |  |  | 0.0301 µM | 0.0372 µM
CCGCAAAUGCAGGAUAUCGUAUCGGAUACGAUACGAGAAGGGCAUACAUGAGGAUCACCCAUGUGUCCUAGCGG |  |  | 0.0166 µM | 0.0352 µM
CCGGAAUCCUAGGAUAUGCUAGACGAAAGUCUAGCAGAAGGAGGAACAUGAGGAUCACCCAUGUGUCCUACCGG |  |  | 0.0186 µM | 0.025 µM
UGUCGGAGCGGAGGAUAUUACAUGAGGAUCACCCAUGUAUGAACCAAUAGCUGGAAACAGCAAUGUAAGAAGGCUGCUCCGACA |  |  | 0.00967 µM | 0.131 µM
UUAGUUUUGCAAGGAUAUGUUUAUUUAUAGUUGCCUCUUACAUGAGGAUCACCCAUGUUUUACUUACAGAAGGUGCAAUGAUUU |  |  | 0.165 µM | 0.416 µM
AAAUAAAGGAUUAAGGAUAUAUCACAUGAAACAUGAGGAUCACCCAUGUAAUAAUAUAAAGGGUGAUAGAAGGUAGUUUAUAAAUA | 0.415 µM | 0.44 µM |  | 
AUCAGGUCGUCAGGAUAUACGUCACUGCGUCAGCAGUGUGGUAAGAUCACAUGAGGAUCACCCAUGUAGAAGGGACGAGCUGAU |  |  | 0.0132 µM | 0.311 µM
AGCUACGUUUCGUAGCAGUGUCAUCGAGAAGGCCUUAUAACAUGAGGAUCACCCAUGUUUGCAUGGGAGGAUAUCGAUGAUACA | 0.0201 µM | 0.00563 µM |  | 
UUCCAACAUGAGGAUCACCCAUGUCGGAAGCAUUAAGGAUAUGGGCGGCCGGUGGCUGAACCAGAAGGUAAGCCAG | 0.0153 µM | 0.0181 µM |  | 
AGAAAGUCAGGAUAUCAGAAACUAGUCGAAACGACUAGAAAUGAGAAGGGACAUGAGGAUCACCCAUGUAAGAA |  |  | 0.0297 µM | 0.0434 µM
AAUUAAUUAAUACAUGAGGAUCACCCAUGUAAUUAUUAGAUCAAGGAUAUCAGCUCGAAUAGAGCUGAGAAGGUGAUCACAUGU | 0.475 µM | 0.111 µM |  | 
ACAUGAUCAGGAUAUACAUGAGGAUCACCCAUGUAUAUAAAAAAAAAACUUUCUUCAUGUAGAAGGGAUCUUGU |  |  | 0.0166 µM | 0.0263 µM
UGUAUGGACAGAGGAUAUACAGAUAGGAUCUACUAUCAAACAGUCCUUACAUGAGGAUCACCCAUGUAGAAGGCUGUCCAUACU |  |  | 0.0194 µM | 0.0858 µM
GCACUGGAUGUAGGAUAUCAGGACGAUAAGUCCUGAGAAGGACAUGAGGAUCACCCAUGUGUUAAAACCAGUGCAUAUAAUAUA |  |  | 0.0138 µM | 0.0206 µM
GUUUUUUUUAGUUCAUACUAUUUGAUAGAAGGUGAAAUAUAGACAUGAGGAUCACCCAUGUAAUUCAAGGAUAUGUAGUUACUC | 0.0406 µM | 0.0327 µM |  | 
CUGCUCCGUGUAGGAUAUGCAUACUCCCAUUAUGCAGAAGGACAUGAGGAUCACCCAUGUAUGUUAUUAUCAUGUGUUGCGUGC |  |  | 0.0425 µM | 0.185 µM
AACUCGUCAGGAUAUGCGCGCAGUUGCUGCGCUUCGCCGUUGCAGAAGGGACAUGAGGAUCACCCAUGUAGGUC |  |  | 0.0358 µM | 0.0435 µM
AAGAAGUGAGGAUAUCGAAGACAAAAAAAAAAAAAGUCGAACGAGAAGGCACAUGAGGAUCACCCAUGUAAGAA |  |  | 0.0302 µM | 0.0334 µM
AGCCUGAGUCGAGGAUAUUAUGGAUCCUUUAAUACAUGAGGAUCACCCAUGUAAUUAAUUAUACAUGAGAAGGUGACUCAGGCA | 0.265 µM | 0.0251 µM |  | 
GAUAUUUUUUGAGGAUAUUCAUACACUGUAUACGGAGAAGGCAAACAAUCAUGAGGACAUGAGGAUCACCCAUGUUGUGACCAU | 0.0195 µM | 0.0135 µM |  | 
UGGUACUAGGGAGGAUAUGGGAAGAUACAUGAGGAUCACCCAUGUUUAAGAAUGCCGGGAGGCAACUAGAAGGCCCUAGUACCU | 0.478 µM | 0.0212 µM |  | 
GUAAACCUAGGAUAUACAUGAGGAUCACCCAUGUAUUGAUCGUGCGGCUGUUCCGGAGGUAGAAGGAGGAACCU |  |  | 0.0207 µM | 0.0342 µM
GGAUAGGACAGAGGAUAUACGUGCUAGAGCUACUAGCAAAAUUUCCUCACAUGAGGAUCACCCAUGUAGAAGGCUGUCCUAUCG |  |  | 0.0156 µM | 0.463 µM
GACUUUUCUGAGGAUAUUGCAUCAUACGAUUUAUAAGAAGGCAGAACAUGAGGAUCACCCAUGUGGGUUUUUAG |  |  | 0.0417 µM | 0.0911 µM
ACUAGAUGAGGAUAUGCAUAUUUUCGUGUUCUUCUAGAUUAACAUGAGGAUCACCCAUGUAGAAGGCGUCAUUU |  |  | 0.0157 µM | 0.0184 µM
